Measured values published in ChEMBL document CHEMBL1126653, “Structure-function studies of amphiphilic antibacterial peptides” (1993).
Converted amounts (≈) assume the structure as drawn. Peptide text beside a SMILES is read from it.

What was measured:
Proteus mirabilis = test: Compound tested for the antimicrobial activity against Proteus mirabilis; format: functional
Procedure, shortened: (§1)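 Microbroth dilution in Tryptic Soy Broth; inoculum 5×10^5 CFU/mL; plates incubated at 37 °C for 18-20 h; value reported as minimal inhibitory concentration (µg/mL).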

Enterobacter cloacae [1] = test: Compound tested for the antimicrobial activity against Enterobacter cloacae; format: functional; procedure, shortened: as §1
Klebsiella pneumoniae = test: Compound tested for the antimicrobial activity against Klebsiella pneumoniae; format: functional
Procedure, shortened: (§2)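 MIC by microbroth dilution in Tryptic Soy Broth; inoculum 5×10^5 CFU/mL; plates incubated 18-20 h at 37 °C; assay pH approximately 7.4.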

Escherichia coli = test: Compound tested for in vitro susceptibility against ATCC strain 25922 of Escherichia coli; format: functional; details: ATCC25922; procedure, shortened: as §1
Enterobacter cloacae [2] = test: (§3) Compound tested for the antimicrobial activity against Enterobacter cloacae ROS; format: functional; procedure, shortened: as §2
[3] = Hemolytic activity towards human erythrocytes is evaluated for magainin 2 at peptide concentration of 25 ug/mL; format: functional
Procedure, shortened: (§4)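 Washed human erythrocytes from healthy volunteers (3 mL packed cells, PBS pH 7.4 washes, diluted to 20 mL) exposed to peptide in PBS at 25-200 µg/mL, 30 min at 37 °C; supernatant absorbance at 576 nm after centrifugation; 0.1% Triton X-100 taken as 100% hemolysis; duplicates.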

Shigella flexneri = test: Compound tested for the antimicrobial activity against Shigella flexneri; format: functional; procedure, shortened: as §2
[4] = tested on: Acinetobacter calcoaceticus subsp. anitratus; test: (§5) Compound tested for the antimicrobial activity against Acinetobacter anitratus; format: functional, aeinetobacter anitrotap; procedure, shortened: as §2
[5] = Hemolytic activity towards human erythrocytes is evaluated for magainin 2 at peptide concentration of 200 µg/mL; format: functional; procedure, shortened: as §4
Pseudomonas aeruginosa [6] = test: Compound tested for in vitro susceptibility against ATCC strain 27853 of Pseudomonas aeruginosa; format: functional; details: ATCC 27853; procedure, shortened: as §1
Staphylococcus aureus [7] = test: Compound tested for in vitro susceptibility against ATCC strain 29213 of Staphylococcus aureus; format: functional; procedure, shortened: as §1
[8] = Hemolytic activity towards human erythrocytes is evaluated for magainin 2 at peptide concentration of 50 µg/mL; format: functional; procedure, shortened: as §4
[9] = Hemolytic activity towards human erythrocytes is evaluated for magainin 2 at peptide concentration of 100 µg/mL; format: functional; procedure, shortened: as §4
[10] = tested on: Salmonella enterica subsp. enterica serovar Anatum; test: Compound tested for the antimicrobial activity against S. a natum; format: functional, salmoneila anatum; procedure, shortened: as §1
Pseudomonas aeruginosa [11] = test: Compound tested for the antimicrobial activity against Pseudomonas aeruginosa strain 6; format: functional; procedure, shortened: as §1
Pseudomonas aeruginosa [12] = test: Compound tested for the antimicrobial activity against Pseudomonas aeruginosa strain ATCC 25916; format: functional; procedure, shortened: as §1
Staphylococcus aureus [13] = test: Compound tested for the activity against Staphylococcus aureus strain 4; format: functional; procedure, shortened: as §1
Pseudomonas aeruginosa [14] = test: Compound tested for the antimicrobial activity against Pseudomonas aeruginosa strain 3; format: functional; procedure, shortened: as §1
Pseudomonas aeruginosa [15] = test: Compound tested for the antimicrobial activity against Pseudomonas aeruginosa strain 7; format: functional; procedure, shortened: as §1
Staphylococcus aureus [16] = test: Compound tested for the activity against Staphylococcus aureus strain 11; format: functional; procedure, shortened: as §1
Staphylococcus aureus [17] = test: Compound tested for the activity against Staphylococcus aureus strain 1; format: functional; procedure, shortened: as §1
Staphylococcus aureus [18] = test: Compound tested for the activity against Staphylococcus aureus strain 7; format: functional; procedure, shortened: as §1
Enterobacter cloacae [19] = test: as §3; format: functional, enterobacter cloacaeros; procedure, shortened: as §2
Pseudomonas aeruginosa [20] = test: Compound tested for the antimicrobial activity against Pseudomonas aeruginosa strain 2; format: functional; procedure, shortened: as §1
Pseudomonas aeruginosa [21] = test: Compound tested for the antimicrobial activity against Pseudomonas aeruginosa strain 10; format: functional; procedure, shortened: as §1
Staphylococcus aureus [22] = test: Compound tested for the activity against Staphylococcus aureus strain 3; format: functional; procedure, shortened: as §1
Staphylococcus aureus [23] = test: Compound tested for the activity against Staphylococcus aureus strain 5; format: functional; procedure, shortened: as §1
Staphylococcus aureus [24] = test: Compound tested for the activity against Staphylococcus aureus strain 2; format: functional; procedure, shortened: as §1
[25] = tested on: Acinetobacter calcoaceticus subsp. anitratus; test: as §5; format: functional; procedure, shortened: as §2
Pseudomonas aeruginosa [26] = test: Compound tested for the antimicrobial activity against Pseudomonas aeruginosa strain 1; format: functional; procedure, shortened: as §1
Staphylococcus aureus [27] = test: Compound tested for the activity against Staphylococcus aureus strain 10; format: functional; procedure, shortened: as §1
Pseudomonas aeruginosa [28] = test: Compound tested for the antimicrobial activity against Pseudomonas aeruginosa strain 8; format: functional; procedure, shortened: as §1
Staphylococcus aureus [29] = test: Compound tested for the activity against Staphylococcus aureus strain ATCC 28953; format: functional; procedure, shortened: as §1
Pseudomonas aeruginosa [30] = test: Compound tested for the antimicrobial activity against Pseudomonas aeruginosa strain 5; format: functional; procedure, shortened: as §1
Staphylococcus aureus [31] = test: Compound tested for the activity against Staphylococcus aureus strain 9; format: functional; procedure, shortened: as §1
Staphylococcus aureus [32] = test: Compound tested for the activity against Staphylococcus aureus strain 8; format: functional; procedure, shortened: as §1
Pseudomonas aeruginosa [33] = test: Compound tested for the antimicrobial activity against Pseudomonas aeruginosa strain 11; format: functional; procedure, shortened: as §1
Staphylococcus aureus [34] = test: Compound tested for the activity against Staphylococcus aureus strain 6; format: functional; procedure, shortened: as §1
Pseudomonas aeruginosa [35] = test: Compound tested for the antimicrobial activity against Pseudomonas aeruginosa strain 9; format: functional; procedure, shortened: as §1
Pseudomonas aeruginosa [36] = test: Compound tested for the antimicrobial activity against Pseudomonas aeruginosa strain 4; format: functional; procedure, shortened: as §1

Q: Which MIC (Proteus mirabilis) does the source give for `CC(C)C[C@H](NC(=O)[C@H](Cc1c[nH]cn1)NC(=O)[C@H](CC(C)C)NC(=O)[C@H](Cc1c[nH]c2ccccc12)NC(=O)[C@H](Cc1c[nH]cn1)NC(=O)[C@H](Cc1c[nH]cn1)NC(=O)[C@H](C)NC(=O)[C@H](Cc1c[nH]c2ccccc12)NC(=O)[C@H](Cc1c[nH]cn1)NC(=O)[C@H](Cc1c[nH]cn1)NC(=O)[C@H](Cc1c[nH]c2ccccc12)NC(=O)[C@H](CC(C)C)NC(=O)[C@@H](N)Cc1c[nH]cn1)C(=O)N[C@@H](Cc1c[nH]c2ccccc12)C(=O)N[C@@H](Cc1c[nH]cn1)C(=O)N[C@@H](C)C(=O)N[C@@H](Cc1c[nH]c2ccccc12)C(=O)O` (H-HLWHHWAHHWLHLWHAW-OH) here?
A: Its MIC is over 100 µg/mL.

Q: And the MIC (Enterobacter cloacae [1])?
A: The MIC was under 0.39 µg/mL.

Q: And the MIC (Klebsiella pneumoniae)?
A: Its MIC is over 100 µg/mL.

Q: And the MIC (Escherichia coli)?
A: The MIC was 25 µg/mL (≈ 10.5 µM).

Q: And the MIC (Enterobacter cloacae [2])?
A: Its MIC is 50 µg/mL (≈ 20.9 µM).

Q: And the Hemolysis [3]?
A: Its Hemolysis is 0%.

Q: And the MIC (Shigella flexneri)?
A: The MIC was 12.5 µg/mL (≈ 5.23 µM).

Q: What about the MIC [4] of the same compound?
A: Its MIC is under 0.39 µg/mL.

Q: What about the Hemolysis [5] of the same compound?
A: Its Hemolysis is 0%.

Q: And the MIC (Pseudomonas aeruginosa [6])?
A: The MIC was 12.5 µg/mL (≈ 5.23 µM).

Q: And the MIC (Staphylococcus aureus [7])?
A: Its MIC is 50 µg/mL (≈ 20.9 µM).

Q: And the Hemolysis [8]?
A: The Hemolysis was 0%.

Q: And the Hemolysis [9]?
A: The Hemolysis was 0%.

Q: And the MIC [10]?
A: The MIC was over 100 µg/mL.

Q: For `CC(C)C[C@H](NC(=O)[C@H](CCCCN)NC(=O)[C@H](CCCCN)NC(=O)[C@H](Cc1c[nH]c2ccccc12)NC(=O)[C@H](CCCCN)NC(=O)[C@H](CCCCN)NC(=O)[C@H](CCCCN)NC(=O)[C@H](C)NC(=O)[C@H](CCCCN)NC(=O)[C@H](CCCCN)NC(=O)[C@H](Cc1c[nH]c2ccccc12)NC(=O)[C@H](C)NC(=O)[C@@H](N)CCCCN)C(=O)N[C@@H](C)C(=O)N[C@@H](CCCCN)C(=O)N[C@@H](CCCCN)C(=O)N[C@@H](Cc1c[nH]c2ccccc12)C(=O)O` (H-KAWKKAKKKWKKLAKKW-OH), which MIC (Escherichia coli) is on record?
A: The MIC was 200 µg/mL (≈ 91.5 µM).

Q: What about the MIC (Pseudomonas aeruginosa [6]) of the same compound?
A: The MIC was over 200 µg/mL.

Q: And the MIC (Staphylococcus aureus [7])?
A: The MIC was 200 µg/mL (≈ 91.5 µM).

Q: What does the source list for `CC(C)C[C@H](NC(=O)[C@H](CCCCN)NC(=O)[C@H](CCCCN)NC(=O)[C@H](CC(C)C)NC(=O)[C@H](CC(C)C)NC(=O)[C@H](CCCCN)NC(=O)[C@H](CC(C)C)NC(=O)[C@H](CC(C)C)NC(=O)[C@H](CCCCN)NC(=O)[C@@H](N)CCCCN)C(=O)O` (H-KKLLKLLKKL-OH)?
A: MIC (Escherichia coli): > 200 µg/mL; MIC (Pseudomonas aeruginosa [6]): > 200 µg/mL; MIC (Staphylococcus aureus [7]): > 200 µg/mL

Q: For `CC(C)C[C@H](NC(=O)[C@H](CCCCN)NC(=O)[C@H](CC(C)C)NC(=O)[C@H](Cc1c[nH]c2ccccc12)NC(=O)[C@H](CCCCN)NC(=O)[C@@H](N)CCCCN)C(=O)N[C@@H](Cc1c[nH]c2ccccc12)C(=O)N[C@@H](CCCCN)C(=O)N[C@@H](C)C(=O)N[C@@H](Cc1c[nH]c2ccccc12)C(=O)O` (H-KKWLKLWKAW-OH), which MIC (Proteus mirabilis) is on record?
A: Its MIC is over 100 µg/mL.

Q: And the MIC (Pseudomonas aeruginosa [11])?
A: Its MIC is over 100 µg/mL.

Q: What about the MIC (Pseudomonas aeruginosa [12]) of the same compound?
A: Its MIC is 25 µg/mL (≈ 18 µM).

Q: What about the MIC (Staphylococcus aureus [13]) of the same compound?
A: The MIC was over 100 µg/mL.

Q: And the MIC (Enterobacter cloacae [1])?
A: The MIC was under 0.39 µg/mL.

Q: What about the MIC (Pseudomonas aeruginosa [14]) of the same compound?
A: Its MIC is 50 µg/mL (≈ 36.1 µM).

Q: And the MIC (Klebsiella pneumoniae)?
A: Its MIC is over 100 µg/mL.

Q: What about the MIC (Pseudomonas aeruginosa [15]) of the same compound?
A: Its MIC is 50 µg/mL (≈ 36.1 µM).

Q: And the MIC (Staphylococcus aureus [16])?
A: Its MIC is over 100 µg/mL.

Q: And the MIC (Staphylococcus aureus [17])?
A: Its MIC is over 100 µg/mL.

Q: And the MIC (Escherichia coli)?
A: The MIC was 25 µg/mL (≈ 18 µM).

Q: What about the MIC (Staphylococcus aureus [18]) of the same compound?
A: Its MIC is over 100 µg/mL.

Q: And the MIC (Enterobacter cloacae [19])?
A: The MIC was 50 µg/mL (≈ 36.1 µM).

Q: And the MIC (Pseudomonas aeruginosa [20])?
A: Its MIC is 12.5 µg/mL (≈ 9.01 µM).

Q: And the MIC (Pseudomonas aeruginosa [21])?
A: Its MIC is 50 µg/mL (≈ 36.1 µM).

Q: And the MIC (Shigella flexneri)?
A: The MIC was under 0.39 µg/mL.

Q: What about the MIC (Staphylococcus aureus [22]) of the same compound?
A: Its MIC is over 100 µg/mL.

Q: And the MIC (Staphylococcus aureus [23])?
A: The MIC was over 100 µg/mL.

Q: And the MIC (Staphylococcus aureus [24])?
A: The MIC was over 100 µg/mL.

Q: What about the MIC [25] of the same compound?
A: The MIC was under 0.39 µg/mL.

Q: What about the MIC (Pseudomonas aeruginosa [26]) of the same compound?
A: The MIC was 25 µg/mL (≈ 18 µM).

Q: And the MIC (Pseudomonas aeruginosa [6])?
A: The MIC was 12.5 µg/mL (≈ 9.01 µM).

Q: What about the MIC (Staphylococcus aureus [7]) of the same compound?
A: Its MIC is 12.5 µg/mL (≈ 9.01 µM).

Q: And the MIC (Staphylococcus aureus [27])?
A: The MIC was over 100 µg/mL.

Q: And the MIC (Pseudomonas aeruginosa [28])?
A: The MIC was 50 µg/mL (≈ 36.1 µM).

Q: And the MIC (Staphylococcus aureus [29])?
A: Its MIC is over 100 µg/mL.

Q: What about the MIC (Pseudomonas aeruginosa [30]) of the same compound?
A: Its MIC is 50 µg/mL (≈ 36.1 µM).

Q: And the MIC (Staphylococcus aureus [31])?
A: Its MIC is over 100 µg/mL.

Q: What about the MIC (Staphylococcus aureus [32]) of the same compound?
A: Its MIC is over 100 µg/mL.

Q: And the MIC (Pseudomonas aeruginosa [33])?
A: The MIC was 50 µg/mL (≈ 36.1 µM).

Q: And the MIC (Staphylococcus aureus [34])?
A: Its MIC is over 100 µg/mL.

Q: And the MIC (Pseudomonas aeruginosa [35])?
A: The MIC was over 100 µg/mL.

Q: And the MIC [10]?
A: Its MIC is 12.5 µg/mL (≈ 9.01 µM).

Q: What about the MIC (Pseudomonas aeruginosa [36]) of the same compound?
A: The MIC was 50 µg/mL (≈ 36.1 µM).
